pEC50: −log10 of the molar value. Calls of active or inactive are those of the source. The rule behind the calls is not given here.
Experiments:
CHO [1] = assay: Modulation of gamma-secretase in CHO cells overexpressing APP V717 mutant assessed as increase in amyloid beta38 level after 17 hrs by ELISA; type: cell-based; settings: Cricetulus griseus
Outline: (§1)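 CHO cells overexpressing APP V717F; Aβ42, Aβ40 and Aβ38 quantified together in each well by multiplex Aβ ELISA. EC50 is the mean of at least two determinations.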

[2] = Modulation of gamma-secretase in CHO cells overexpressing APP V717 mutant assessed as reduction in amyloid beta42 level after 17 hrs by ELISA; type: cell-based; settings: Cricetulus griseus; outline: as §1
CHO [3] = assay: Modulation of gamma-secretase in CHO cells overexpressing APP V717 mutant assessed as effect on amyloid beta40 level after 17 hrs by ELISA; type: cell-based; settings: Cricetulus griseus; outline: as §1
[4] = Drug uptake in CF1 mouse brain at 30 mg/kg, po after 4 hrs; type: ADME, organism-based; design: dose 30 mg/kg, route oral; settings: read-out: Drug uptake
Outline: (§2)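 Wild-type CF-1 mice received a single oral dose as a solution in ethanol:propylene glycol:10% solutol (1:1:8). Animals were sacrificed 4 h after dosing. Brain and plasma were collected for drug concentration and Aβ levels. Aβ change was expressed relative to vehicle-treated controls.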

[5] = Plasma concentration in CF1 mouse at 30 mg/kg, po after 4 hrs; type: ADME, organism-based; design: dose 30 mg/kg, route oral
Outline: (§3)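 Wild-type (CF-1) mice given compound orally as a solution in ethanol:propylene glycol:10% solutol (1:1:8). Animals sacrificed 4 h post-dose; brain and plasma collected for drug exposure and Aβ levels.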

Mus musculus [6] = assay: Antialzheimer activity in CF1 mouse assessed as reduction in amyloid beta42 level in brain at 30 mg/kg, po after 4 hrs by ELISA; type: functional; design: scale not given: the % may be the effect or the level left; outline: as §2
[7] = Plasma concentration in CF1 mouse at 50 mg/kg, po after 4 hrs; type: ADME, organism-based; design: dose 50 mg/kg, route oral; outline: as §3
[8] = Drug uptake in CF1 mouse brain at 50 mg/kg, po after 4 hrs; type: ADME, organism-based; design: dose 50 mg/kg, route oral; settings: read-out: Drug uptake; outline: as §2
Mus musculus [9] = assay: Antialzheimer activity in CF1 mouse assessed as reduction in amyloid beta42 level in brain at 50 mg/kg, po after 4 hrs by ELISA; type: functional; outline: as §2
[10] = Modulation of gamma-secretase

CCCC(C(=O)O)c1ccc(C(c2ccc(F)cc2)N2CCC(C)CC2)c(-c2ccc(C(F)(F)F)cc2)c1 (configuration not stated)
Activity (CHO [1]): Active
pEC50 [2]: 6.60
Activity (CHO [3]): inactive

CC1CCN(C(c2ccc(Cl)cc2)c2ccc(C(C)C(=O)O)cc2-c2ccc(C(F)(F)F)cc2)CC1 (configuration not stated)
Activity (CHO [1]): Active
pEC50 [2]: 6.38
concentration at 4 h [4]: 19.4 µM
concentration at 4 h [5]: 27.1 µM
Activity (Mus musculus [6]): 25%
Activity (CHO [3]): inactive

CC(C(=O)O)c1ccc(C(c2ccc(F)cc2)N2CCN(C)CC2)c(-c2ccc(C(F)(F)F)cc2)c1 (configuration not stated)
Activity (CHO [1]): Active
pEC50 [2]: < 5.00
Activity (CHO [3]): inactive

CC1CCN(C(c2ccc(F)cc2)c2ccc(C(CC3CC3)C(=O)O)cc2-c2ccc(C(F)(F)F)cc2)CC1 (configuration not stated)
Activity (CHO [1]): Active
pEC50 [2]: 6.96
concentration at 4 h [4]: 11.8 µM
concentration at 4 h [5]: 29.6 µM
Activity (Mus musculus [6]): 40%
Activity (CHO [3]): inactive

CC1CCN(C(c2ccc(C(F)(F)F)cc2)c2ccc(C(C)C(=O)O)cc2-c2ccc(C(F)(F)F)cc2)CC1 (configuration not stated)
Activity (CHO [1]): Active
pEC50 [2]: 6.74
concentration at 4 h [4]: 14 µM
concentration at 4 h [5]: 20.5 µM
Activity (Mus musculus [6]): inactive
Activity (CHO [3]): inactive

CC(C)(C)c1ccc(-c2cc(CC(=O)O)ccc2C(c2ccc(F)cc2)N2CCC(C(F)(F)F)CC2)cc1 (configuration not stated)
Activity (CHO [1]): Active
concentration at 4 h [7]: 6.3 µM
concentration at 4 h [8]: 1 µM
pEC50 [2]: 6.25
Activity (Mus musculus [9]): inactive
Activity (CHO [3]): inactive

CC(C(=O)O)c1ccc(C(c2ccc(F)cc2)N2CC3CCC(C3)C2)c(-c2ccc(C(F)(F)F)cc2)c1 (configuration not stated)
Activity (CHO [1]): Active
pEC50 [2]: 6.41
concentration at 4 h [4]: 3.1 µM
concentration at 4 h [5]: 10.7 µM
Activity (Mus musculus [6]): 25%
Activity (CHO [3]): inactive

C[C@@H](C(=O)O)c1ccc(-c2ccccc2)c(F)c1 [TARENFLURBIL]
pEC50 [10]: 3.52

CC(C(=O)O)c1ccc(C(c2ccc(F)cc2)N2CCCC2)c(-c2ccc(C(F)(F)F)cc2)c1 (configuration not stated)
Activity (CHO [1]): Active
pEC50 [2]: 5.64
Activity (CHO [3]): inactive

CC(C)(C)CC(C(=O)O)c1ccc(C(c2ccc(F)cc2)N2CCCCC2)c(-c2ccc(C(F)(F)F)cc2)c1 (configuration not stated)
Activity (CHO [1]): Active
pEC50 [2]: 7.40
Activity (CHO [3]): inactive

CC(C)CCN(Cc1ccc(CC(=O)O)cc1-c1ccc(C(F)(F)F)cc1)c1ccc(C(F)(F)F)cc1
concentration at 4 h [8]: 0.6 µM
pEC50 [2]: 6.00

CC1CCN(C(c2ccc(C(F)(F)F)nc2)c2ccc(C(C)C(=O)O)cc2-c2ccc(C(F)(F)F)cc2)CC1 (configuration not stated)
Activity (CHO [1]): Active
pEC50 [2]: 6.24
concentration at 4 h [4]: 10.9 µM
concentration at 4 h [5]: 25.2 µM
Activity (Mus musculus [6]): 23%
Activity (CHO [3]): inactive

O=C(O)Cc1ccc(C(c2ccc(F)cc2)N2CCC(C(F)(F)F)CC2)c(-c2ccc(C(F)(F)F)cc2)c1 (configuration not stated)
Activity (CHO [1]): Active
concentration at 4 h [7]: 26 µM
concentration at 4 h [8]: 7.4 µM
pEC50 [2]: 5.96
Activity (Mus musculus [9]): 20%
Activity (CHO [3]): inactive

CC(C(=O)O)c1ccc(C(c2ccc(F)cc2)N2CCC3(CC2)CC3)c(-c2ccc(C(F)(F)F)cc2)c1 (configuration not stated)
Activity (CHO [1]): Active
pEC50 [2]: 6.40
Activity (CHO [3]): inactive

CC1CCN(C(c2ccc(F)cn2)c2ccc(C(C)C(=O)O)cc2-c2ccc(C(F)(F)F)cc2)CC1 (configuration not stated)
Activity (CHO [1]): Active
pEC50 [2]: 5.43
Activity (CHO [3]): inactive

CC1CCN(C(c2ccc(F)cc2)c2ccc(C(C)C(=O)O)cc2-c2cnc(C(C)(C)C)nc2)CC1 (configuration not stated)
Activity (CHO [1]): Active
pEC50 [2]: 5.35
Activity (CHO [3]): inactive

CC(C(=O)O)c1ccc(C(c2ccc(F)cc2)N2CCC(F)CC2)c(-c2ccc(C(F)(F)F)cc2)c1 (configuration not stated)
Activity (CHO [1]): Active
pEC50 [2]: 5.70
Activity (CHO [3]): inactive

CC(C(=O)O)c1ccc(C(c2ccc(F)cc2)N2CCCCC2)c(-c2ccc(C(F)(F)F)cc2)c1 (configuration not stated)
Activity (CHO [1]): Active
pEC50 [2]: 5.85
Activity (CHO [3]): inactive

CCC(C(=O)O)c1ccc(C(c2ccc(F)cc2)N2CCC(C)CC2)c(-c2ccc(C(F)(F)F)cc2)c1 (configuration not stated)
Activity (CHO [1]): Active
pEC50 [2]: 6.48
concentration at 4 h [4]: 13 µM
concentration at 4 h [5]: 20.4 µM
Activity (Mus musculus [6]): 40%
Activity (CHO [3]): inactive

CC(C(=O)O)c1ccc(C(c2ccc(F)cc2)N2CCC(C)(C)CC2)c(-c2ccc(C(F)(F)F)cc2)c1 (configuration not stated)
Activity (CHO [1]): Active
pEC50 [2]: 6.52
concentration at 4 h [4]: 25.3 µM
concentration at 4 h [5]: 27.2 µM
Activity (Mus musculus [6]): 30%
Activity (CHO [3]): inactive

CC(C)CC(C(=O)O)c1ccc(C(c2ccc(F)cc2)N2CCCCC2)c(-c2ccc(C(F)(F)F)cc2)c1 (configuration not stated)
Activity (CHO [1]): Active
concentration at 4 h [7]: 32.2 µM
concentration at 4 h [8]: 5.7 µM
pEC50 [2]: 6.92
Activity (Mus musculus [9]): 30%
Activity (CHO [3]): inactive

O=C(O)Cc1ccc(C(c2ccc(F)cc2)N2CCC(C(F)(F)F)CC2)c(-c2ccc(F)cc2)c1 (configuration not stated)
Activity (CHO [1]): Active
pEC50 [2]: 5.64
Activity (CHO [3]): inactive

CC(C(=O)O)c1ccc(C(c2ccc(F)cc2)N2CCCC(C)(C)C2)c(-c2ccc(C(F)(F)F)cc2)c1 (configuration not stated)
Activity (CHO [1]): Active
pEC50 [2]: 6.77
concentration at 4 h [4]: 2.5 µM
concentration at 4 h [5]: 5.3 µM
Activity (Mus musculus [6]): 25%
Activity (CHO [3]): inactive

CC(C(=O)O)c1ccc(C(c2ccc(F)cc2)N2CC3CCCC3C2)c(-c2ccc(C(F)(F)F)cc2)c1 (configuration not stated)
Activity (CHO [1]): Active
pEC50 [2]: 6.21
concentration at 4 h [4]: 12.1 µM
concentration at 4 h [5]: 16.3 µM
Activity (Mus musculus [6]): 30%
Activity (CHO [3]): inactive

CC1CCN(C(c2ccc(F)cc2)c2ccc(C(C(=O)O)C(C)C)cc2-c2ccc(C(F)(F)F)cc2)CC1 (configuration not stated)
Activity (CHO [1]): Active
pEC50 [2]: 6.92
Activity (CHO [3]): inactive

CC1CCN(C(c2ccc(F)cc2)c2ccc(C(C)C(=O)O)cc2-c2ccc(C(F)(F)F)cc2)CC1 (racemic)
Activity (CHO [1]): Active
pEC50 [2]: 6.41
concentration at 4 h [4]: 18.4 µM
concentration at 4 h [5]: 27.2 µM
Activity (Mus musculus [6]): 45%
Activity (CHO [3]): inactive

CC(C(=O)O)c1ccc(C(c2ccc(F)cc2)N2CCC(C(F)(F)F)CC2)c(-c2ccc(C(F)(F)F)cc2)c1 (configuration not stated)
Activity (CHO [1]): Active
pEC50 [2]: 6.74
concentration at 4 h [4]: 14.4 µM
concentration at 4 h [5]: 21.7 µM
Activity (Mus musculus [6]): 40%
Activity (CHO [3]): inactive

CC1CCN(C(c2ccc(F)c(F)c2)c2ccc(C(C)C(=O)O)cc2-c2ccc(C(F)(F)F)cc2)CC1 (configuration not stated)
Activity (CHO [1]): Active
pEC50 [2]: 6.60
concentration at 4 h [4]: 12 µM
concentration at 4 h [5]: 20.8 µM
Activity (Mus musculus [6]): 40%
Activity (CHO [3]): inactive

CC1CCN(C(c2ccc(F)cc2)c2ccc(CC(=O)O)cc2-c2ccc(C(F)(F)F)cc2)CC1 (configuration not stated)
Activity (CHO [1]): Active
pEC50 [2]: 5.54
Activity (CHO [3]): inactive

CC1CCN(C(c2ccc(F)cc2)c2ccc(C3(C(=O)O)CC3)cc2-c2ccc(C(F)(F)F)cc2)CC1 (configuration not stated)
Activity (CHO [1]): Active
pEC50 [2]: 5.66
Activity (CHO [3]): inactive

— ChEMBL document CHEMBL2146445, “Discovery of BIIB042, a Potent, Selective, and Orally Bioavailable γ-Secretase Modulator” (ACS Med Chem Lett, 2011)
